Test results taken from ChEMBL document CHEMBL1154904 (J Med Chem, 2010).
Values belong to the molecule of their own block, whether it stands above or below them.

Tests used:
[1] = in vitro; details: human, Caco-2
[2] = in vitro; details: human, Caco-2; remark: listed apart in the source
[3] = Cmax in rat at 30 mg/kg, po; assay type: ADME, organism-based; set-up: dose 30 mg/kg, route oral; details: in vivo
In short: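 Rats were fasted and given a single oral dose of 30 mg/kg. Cmax was taken from plasma drug concentrations.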

[4] = Plasma concentration in Sprague-Dawley rat deep vein thrombosis model at 0.3 mg/kg, iv administered for 45 mins measured after 30 mins post dose; assay type: ADME, organism-based; set-up: dose 0.3 mg/kg, route intravenous
In short: (§1)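 Rats received vehicle (solutol 10% and D5W) or compound by jugular vein infusion over 45 min at 0.04 mL/min, to total cumulative doses of 0.1, 0.3 or 1.0 mg/kg. Thrombus formation in the vena cava began at 30 min of infusion. Blood was drawn from a carotid catheter at the end of the experiment for coagulation times and plasma drug concentration.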

[5] = tested on: Rattus norvegicus; experiment: Plasma concentration in Sprague-Dawley rat electrical current-induced arterial thrombosis model at 1 mg/kg, iv administered 5 mins before electrical stimulation for 20 mins; assay type: ADME, organism-based; set-up: dose 1 mg/kg, route intravenous; details: in vivo
In short: (§2)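 Anesthetized rats with a carotid Doppler flow probe received 10% solutol vehicle or compound (0.03–1.0 mg/kg) by slow left jugular infusion over 20 min at 0.05 mL/min. Electrical stimulation of the carotid began 5 min into the infusion and lasted 5 min. Occlusion was followed for 30 min; plasma drug levels were related to aPTT.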

[6] = Plasma concentration in Sprague-Dawley rat deep vein thrombosis model at 10 mg/kg, po measured after 70 mins post; assay type: ADME, organism-based; set-up: dose 10 mg/kg, route oral
In short: (§3)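 For oral dosing, compound at 10, 30 or 50 mg/kg was solubilized in 0.5% methocel (5 mL/kg) and given by oral dosing tube. Rats were anesthetized 45 min after dosing, followed by the venous thrombus procedure. Blood was sampled at study termination for plasma drug concentration and coagulation times.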

[7] = Plasma concentration in Sprague-Dawley rat deep vein thrombosis model at 0.1 mg/kg, iv administered for 45 mins measured after 30 mins post dose; assay type: ADME, organism-based; set-up: dose 0.1 mg/kg, route intravenous
In short: as §1

[8] = Oral bioavailability in rat at 10 mg/kg; assay type: ADME, organism-based; details: in vivo
In short: (§4)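 Fasted animals received a single oral dose of 10 mg/kg unless another dose was specified. Half-life was taken from the po profile.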

[9] = Plasma concentration in Sprague-Dawley rat deep vein thrombosis model at 1 mg/kg, iv administered for 45 mins measured after 30 mins post dose; assay type: ADME, organism-based; set-up: dose 1 mg/kg, route intravenous
In short: as §1

[10] = tested on: Rattus norvegicus; experiment: Plasma concentration in Sprague-Dawley rat electrical current-induced arterial thrombosis model at 0.3 mg/kg, iv administered 5 mins before electrical stimulation for 20 mins; assay type: ADME, organism-based; set-up: dose 0.3 mg/kg, route intravenous; details: in vivo
In short: as §2

[11] = Plasma concentration in Sprague-Dawley rat deep vein thrombosis model at 30 mg/kg, po measured after 70 mins post; assay type: ADME, organism-based; set-up: dose 30 mg/kg, route oral
In short: as §3

[12] = Oral bioavailability in dog at 10 mg/kg, po; assay type: ADME, organism-based, Canis lupus familiaris; details: in vivo
In short: as §4

[13] = Apparent volume of distribution with respect to bioavailability in healthy human at 100 to 500 […]; assay type: ADME, organism-based; details: in vivo, in the assay text read “100 to 500 mg” for “100 to 500 mg/kg”, read-out: Vc/F
In short: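 Double-blind, placebo-controlled single oral solution doses (4–500 mg) in healthy fasted (≥10 h) males: six drug and two placebo subjects per cohort, given with 200 mL water. Venous blood was taken predose and at 0.5–48 h for plasma levels. aPTT was recorded in seconds and as a ratio to individual −1 h baseline.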

[14] = Plasma concentration in mongrel dog arterio-venous shunt model of thrombosis at 3 mg/kg, po after 1 hr; assay type: ADME, organism-based, Canis lupus familiaris; set-up: dose 3 mg/kg, route oral
In short: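 Adult mongrel dogs of either sex (13.2–14.5 kg) were dosed orally at 3 mg/kg. After a 1 h observation period they were anesthetized with pentobarbital (35 mg/kg iv). Plasma taken at the 1 h time point was assayed for drug concentration and aPTT.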

[15] = Cmax in dog at 10 mg/kg, po; assay type: ADME, organism-based, Canis lupus familiaris; set-up: dose 10 mg/kg, route oral; details: in vivo
In short: (§5)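 Fasted rats or dogs received a single oral dose of 10 mg/kg. Plasma drug levels gave Cmax and oral half-life.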

[16] = Plasma concentration in Sprague-Dawley rat deep vein thrombosis model at 50 mg/kg, po measured after 70 mins post; assay type: ADME, organism-based; set-up: dose 50 mg/kg, route oral
In short: as §3

[17] = Tmax in healthy human at 4 to 500 mg po; details: in vivo
[18] = Cmax in rat at 10 mg/kg, po; assay type: ADME, organism-based; set-up: dose 10 mg/kg, route oral; details: in vivo
In short: as §5

SMILES: Cc1ccc(CCNc2ncc(C)n(CC(=O)N(C)CCON=C(N)N)c2=O)cc1
Papp B→A [1]: 0.6 ×10⁻⁶ cm/s
Papp A→B [2]: 0.27 ×10⁻⁶ cm/s

SMILES: N#Cc1cnc(NCC(F)(F)c2ccccc2)c(=O)n1CC(=O)NCCON=C(N)N
concentration [5]: 380 nM
bioavailability [8]: 11%
concentration [10]: 85 nM
Cmax [18]: 200 nM
bioavailability [12]: 57%
concentration at 1 h [14]: 480 nM
Papp B→A [1]: 2.26 ×10⁻⁶ cm/s
Cmax [15]: 3300 nM
Papp A→B [2]: 0.5 ×10⁻⁶ cm/s

SMILES: Cc1cnc(NCCc2cccc3ccccc23)c(=O)n1CC(=O)NCCON=C(N)N
Papp B→A [1]: 11.8 ×10⁻⁶ cm/s
Papp A→B [2]: 0.32 ×10⁻⁶ cm/s

SMILES: Cc1cnc(NCC(c2ccccc2)c2ccccc2)c(=O)n1CC(=O)NCCONC(=N)N
Papp B→A [1]: 13 ×10⁻⁶ cm/s
Papp A→B [2]: 0.14 ×10⁻⁶ cm/s

SMILES: N=C(N)NOCCNC(=O)Cn1c(Cl)cnc(NCC(F)(F)c2ccccc2)c1=O
bioavailability [8]: 9%
Cmax [18]: 200 nM
bioavailability [12]: 60%
Papp B→A [1]: 3.04 ×10⁻⁶ cm/s
Cmax [15]: 1600 nM
Papp A→B [2]: 0.5 ×10⁻⁶ cm/s

Continued, values first:

Papp B→A [1]: 1.91 ×10⁻⁶ cm/s
Papp A→B [2]: 0.5 ×10⁻⁶ cm/s
SMILES: Cc1cnc(NCCc2ccc(F)cc2F)c(=O)n1CC(=O)NCCONC(=N)N

Cmax [3]: 3300 nM
concentration at 0.5 h [4]: 540 nM
concentration [5]: 310 nM
concentration at 70 min [6]: 100 nM
concentration at 0.5 h [7]: 310 nM
bioavailability [8]: 23%
concentration at 0.5 h [9]: 800 nM
concentration [10]: 120 nM
concentration at 70 min [11]: 760 nM
bioavailability [12]: 103%
Vd/F [13]: 530 L
concentration at 1 h [14]: 870 nM
Papp B→A [1]: 6.45 ×10⁻⁶ cm/s
Cmax [15]: 5700 nM
Papp A→B [2]: 1.37 ×10⁻⁶ cm/s
concentration at 70 min [16]: 730 nM
Tmax [17]: 1.25 h
SMILES: Cc1cnc(NCC(F)(F)c2ccccc2)c(=O)n1CC(=O)NCCONC(=N)N

Papp B→A [1]: 1.48 ×10⁻⁶ cm/s
Papp A→B [2]: 0.55 ×10⁻⁶ cm/s
SMILES: Cc1cnc(NCCc2ccc(F)cc2)c(=O)n1CC(=O)NCCONC(=N)N

Papp B→A [1]: 1.84 ×10⁻⁶ cm/s
Papp A→B [2]: 0.92 ×10⁻⁶ cm/s
SMILES: Cc1cnc(NCCc2ccc(F)c(F)c2)c(=O)n1CC(=O)NCCONC(=N)N

Papp B→A [1]: 10.3 ×10⁻⁶ cm/s
Papp A→B [2]: 0.29 ×10⁻⁶ cm/s
SMILES: CCc1ccc(CCNc2ncc(C)n(CC(=O)NCCONC(=N)N)c2=O)cc1

Papp B→A [1]: 4.29 ×10⁻⁶ cm/s
Papp A→B [2]: 0.67 ×10⁻⁶ cm/s
SMILES: Cc1cnc(NCCc2ccc3c(c2)CCC3)c(=O)n1CC(=O)NCCONC(=N)N
